The values below come from ChEMBL document CHEMBL2163190, “Synthesis and evaluation of substituted chroman-4-one and chromone derivatives as sirtuin 2-selective inhibitors” (J Med Chem, 2012).

pIC50: −log10 of the molar value. Activity calls are given as the source filed them. The calls are words filed in the database; no cut-off is given here.

For assay [1], the target named is T1, NAD-dependent protein deacetylase sirtuin-3, mitochondrial (Homo sapiens) (UniProt Q9NTG7).
T1 sequence (whole entry): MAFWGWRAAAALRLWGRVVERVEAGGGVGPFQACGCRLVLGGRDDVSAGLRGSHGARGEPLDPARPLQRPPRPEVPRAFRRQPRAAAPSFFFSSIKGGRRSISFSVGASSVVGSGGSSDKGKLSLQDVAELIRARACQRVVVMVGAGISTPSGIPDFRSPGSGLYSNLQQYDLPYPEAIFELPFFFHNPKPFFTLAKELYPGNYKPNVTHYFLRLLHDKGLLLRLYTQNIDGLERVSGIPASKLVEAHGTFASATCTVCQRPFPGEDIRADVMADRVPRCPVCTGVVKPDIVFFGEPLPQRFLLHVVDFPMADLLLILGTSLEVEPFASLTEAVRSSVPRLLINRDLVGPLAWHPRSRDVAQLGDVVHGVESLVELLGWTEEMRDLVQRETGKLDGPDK
Nature of the assay: Inhibition of recombinant His-tagged SIRT3 preincubated at 200 uM for 5 mins measured after 1hr by Fluor de Lys-based fluorescence assay. Summed up:
(§1)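 Fluor de Lys assay with compound at 200 μM in DMSO. […] Substrate was used at 0.7 Km and NAD+ at 0.9 Km. Preincubated 5 min at RT, then enzyme for 1 h at 37 °C, then developer/nicotinamide for 45 min at 37 °C. Read at ex 355/em 460 nm.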

In assay [2] the target is T2, NAD-dependent protein deacetylase sirtuin-1 (Homo sapiens) (UniProt Q96EB6).
T2 sequence (whole entry): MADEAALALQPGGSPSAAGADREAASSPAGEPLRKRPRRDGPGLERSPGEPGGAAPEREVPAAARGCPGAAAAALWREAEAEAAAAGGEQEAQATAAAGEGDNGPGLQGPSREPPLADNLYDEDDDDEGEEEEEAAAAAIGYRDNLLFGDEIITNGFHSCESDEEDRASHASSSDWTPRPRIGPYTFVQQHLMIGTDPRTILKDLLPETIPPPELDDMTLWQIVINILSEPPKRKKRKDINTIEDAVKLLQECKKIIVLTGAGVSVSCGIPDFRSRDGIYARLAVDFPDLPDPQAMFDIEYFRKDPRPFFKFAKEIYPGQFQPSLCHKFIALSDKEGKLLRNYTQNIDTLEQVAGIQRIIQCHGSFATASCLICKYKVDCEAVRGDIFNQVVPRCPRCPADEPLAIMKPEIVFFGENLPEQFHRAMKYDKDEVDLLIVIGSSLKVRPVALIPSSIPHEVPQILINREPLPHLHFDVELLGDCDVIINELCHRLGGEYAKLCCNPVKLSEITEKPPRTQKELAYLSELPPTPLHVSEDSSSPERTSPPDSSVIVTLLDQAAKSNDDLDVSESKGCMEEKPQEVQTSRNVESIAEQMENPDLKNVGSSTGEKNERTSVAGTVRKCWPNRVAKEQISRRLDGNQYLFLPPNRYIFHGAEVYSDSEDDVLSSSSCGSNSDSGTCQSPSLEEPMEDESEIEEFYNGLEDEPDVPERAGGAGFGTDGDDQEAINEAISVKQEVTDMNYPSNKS
Nature of the assay: Inhibition of recombinant GST-tagged SIRT1 preincubated at 200 uM for 5 mins measured after 1hr by Fluor de Lys-based fluorescence assay. Summed up:
as §1

For assay [3], the target named is T3, NAD-dependent protein deacetylase sirtuin-2 (Homo sapiens, UniProt Q8IXJ6).
T3 sequence (Q8IXJ6 whole entry): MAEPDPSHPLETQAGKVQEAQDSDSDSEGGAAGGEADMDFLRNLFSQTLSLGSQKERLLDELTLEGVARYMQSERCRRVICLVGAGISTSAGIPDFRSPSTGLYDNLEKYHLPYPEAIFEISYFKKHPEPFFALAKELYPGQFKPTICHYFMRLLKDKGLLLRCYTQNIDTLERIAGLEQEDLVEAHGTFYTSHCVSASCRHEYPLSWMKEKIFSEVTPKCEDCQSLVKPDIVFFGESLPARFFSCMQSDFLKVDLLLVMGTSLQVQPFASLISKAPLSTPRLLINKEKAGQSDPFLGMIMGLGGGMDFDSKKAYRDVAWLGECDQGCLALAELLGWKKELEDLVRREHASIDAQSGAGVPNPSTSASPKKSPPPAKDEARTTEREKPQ
Kind of assay: Inhibition of human recombinant GST-tagged SIRT2 preincubated for 5 mins measured after 1 hr by Fluor de Lys-based fluorescence assay. Summed up:
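Fluorogenic GST-SIRT2 assay using KI179 at 0.7 Km and NAD+ at 0.9 Km, in BSA-supplemented HDAC buffer. Compound, substrate and NAD+ were preincubated 5 min at RT, then enzyme added for 1 h at 37 °C, followed by developer/nicotinamide for 45 min at 37 °C. Fluorescence read at 355/460 nm.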

For assay [4], the target named is T4, NAD-dependent protein deacetylase sirtuin-2 (Homo sapiens) (UniProt Q8IXJ6).
T4 sequence (whole entry): T3 sequence (Q8IXJ6 whole entry)
Kind of assay: Inhibition of human recombinant GST-tagged SIRT2 preincubated at 200 uM for 5 mins measured after 1 hr by Fluor de Lys-based fluorescence assay. The method in brief:
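GST-SIRT2 assay with Fluor de Lys KI179 substrate at 0.7 Km (Km 198 μM) and NAD+ at 0.9 Km (Km 547 μM), in HDAC buffer with 1 mg/mL BSA. Substrate, NAD+ and compound (200 μM, DMSO) were preincubated 5 min at RT, then enzyme added for 1 h at 37 °C. Developer plus nicotinamide (2 mM) was added for 45 min at 37 °C. Read at ex 355/em 460 nm; n = 3, SD.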

The target of assay [5] is T4, NAD-dependent protein deacetylase sirtuin-2 (Homo sapiens). Nature of the assay: Inhibition of SIRT2 using RSTGGK(Ac)APRKQ as substrate assessed as inhibition of [14C]nicotinamide release at 200 uM after 1h by TLC. The method in brief: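 Recombinant GST-SIRT2 started the reaction with [carbonyl-14C]NAD+ (43.2 nCi) and acetylated peptide RSTGGK(Ac)APRKQ (196 μM). Buffer was HDAC assay buffer plus 1 mg/mL BSA, with compound at 200 μM final in DMSO. Incubated 1 h at 37 °C. The whole mixture was run on silica TLC in ethanol/2.5 M ammonium acetate (80:20), exposed overnight to X-ray film, and [14C]nicotinamide quantified by densitometry.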

Assay [6] has the same target. Kind of assay: Inhibition of human SIRT2 assessed as inhibition of deacetylation of rat stem cell acetylated alpha-tubulin at 200 uM after 30 to 60 mins by Western blot analysis. The method in brief: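 Acetylated α-tubulin (0.5 μg) isolated from rat stem cells was incubated with recombinant GST-SIRT2, NAD+ (500 μM) and compound (200 μM final, DMSO vehicle) in SIRT assay buffer for 30 or 60 min at 37 °C. Samples were resolved on 10% SDS-PAGE and blotted to nitrocellulose. Probed with anti-acetylated tubulin mAb 6-11B-1 (1:8000, 2 h, RT), then HRP anti-mouse secondary (1:50000, 2 h).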
For orientation: A western blot detects proteins with antibodies after separation by electrophoresis.

Regarding `CCCCCc1cc(=O)c2cc(Cl)cc(Br)c2o1`, the results for the inhibition in assay [1], in assay [2] and in assay [4] were below 10%, below 10% and 82%, respectively. Also, the pIC50 (in general, the IC50 on a negative log10 scale, so that one unit is a factor of ten) in assay [3] is 5.26.

On to `CCCCC[C@@H]1CC(=O)c2cc(Cl)cc(Br)c2O1`, for which the figures for the inhibition in assay [1], in assay [2] and in assay [4] were below 10%, below 10% and 70%, respectively. In addition, the pIC50 in assay [3] was 5.35.

`CCCCC[C@H]1CC(=O)c2cc(Cl)cc(Br)c2O1`: the inhibition (in general, how much of the control response was suppressed) is below 10% in assay [1], below 10% in assay [2] and 91% in assay [4]. Further, the negative logarithm of the IC50 (pIC50) in assay [3] was 5.82.

Take `CCCCCC1C=Cc2cc(Cl)cc(Br)c2O1` (centres undefined): the inhibition in assay [4] is 38%.

In the case of `CCCCCC1CCc2cc(Cl)cc(Br)c2O1` (centres undefined), the inhibition in assay [4] stood at 38%.

`O=c1cc(-c2ccccc2)oc2c(Br)cc(Cl)cc12`: in assay [4], the inhibition was found to be 20%.

For `CCCCCC1CC(O)c2cc(Cl)cc(Br)c2O1` (mixture of isomers), the inhibition in assay [4] came to 31%.

For `CCCC1CC(=O)c2cc(Cl)cc(Br)c2O1` (racemic), the values for the inhibition in assay [1], in assay [2] and in assay [4] were below 10%, below 10% and 76%, respectively. Moreover, in assay [3], the pIC50 was 4.97.

In the case of `O=C1CC(CCc2ccccc2)Oc2c(Br)cc(Cl)cc21` (racemic), the inhibition was 16% in assay [1], below 10% in assay [2] and 81% in assay [4]. For the same compound, the pIC50 in assay [3] is 5.17.

As for `CCCCCC1CC(=O)c2cc(Cl)cc(Br)c2O1` (racemic), the inhibition in assay [5] is 66%; in assay [1], below 10%; in assay [2], below 10%; in assay [4] it was 88%. The inhibition result in assay [6] is “Active”. Besides, the pIC50 in assay [3] is 5.37.

Regarding `CCCCCC1CC(=O)c2cc(Br)cc(Br)c2O1` (racemic), the inhibition in assay [1] was below 10%; in assay [2], below 10%; in assay [4], 92%. For the same compound, in assay [3], the pIC50 was 5.82.

For `CCCCCC1CC(=O)c2cc(C)cc(C)c2O1` (racemic), the inhibition in assay [1] was below 10%; in assay [2], below 10%; in assay [4], 83%. For the same compound, the pIC50 in assay [3] is 5.21.

Take `CC(C)C1CC(=O)c2cc(Cl)cc(Br)c2O1` (racemic): the inhibition in assay [4] was 52%.

Turning to `CCCCCC1CC(=O)c2cc(Cl)ccc2O1` (racemic), the inhibition in assay [4] was determined as 55%.

For `CCCCCC1CC(=O)c2cc(F)cc(F)c2O1` (racemic), the inhibition in assay [4] turned out to be 30%.

For the compound `CCCCCC1CC(=O)c2cc(OC)ccc2O1` (racemic), the inhibition in assay [4] stood at 20%.

For the compound `CCCCCC1CC(=O)c2cc([N+](=O)[O-])ccc2O1` (racemic), the inhibition in assay [4] was determined as 58%.

Take `CCCCCC1CC(=O)c2ccc(F)cc2O1` (racemic): the inhibition in assay [4] came to 18%.

As for `CCCCCC1CC(=O)c2cccc(Br)c2O1` (racemic), the inhibition in assay [4] is 28%.

With `CCCCCC1CC(=O)c2ccccc2O1` (racemic), the inhibition in assay [4] is 4.9%.

Turning to `CCCCCCCC1CC(=O)c2cc(Cl)cc(Br)c2O1` (racemic), the inhibition in assay [4] was 57%.

As to `Cc1ccc(S(=O)(=O)n2cc(CCC3CC(=O)c4cc(Cl)cc(Br)c4O3)c3ccccc32)cc1` (racemic), the inhibition in assay [4] was determined as 27%.

Consider `O=C1CC(CCc2c[nH]c3ccccc23)Oc2c(Br)cc(Cl)cc21` (racemic), for which, in assay [4], the inhibition turned out to be 53%.
